Measurements as given in ChEMBL document CHEMBL1135831, “Expansion of structure-activity studies of piperidine analogues of 1-[2-(diphenylmethoxy)ethyl]-4-(3-phenylpropyl)piperazine (GBR 12935) compounds by altering substitutions in the N-benzyl moiety and behavioral pharmacology of selected molecules” (J Med Chem, 2002).

Legend:
[1] = molecular target: Monoamine transporters; Norepininephrine & dopamine (Rattus norvegicus) (UniProt P23977+Q9WTR4); assay: Selectivity ratio against dopamine and norepinephrine transporter binding; assay type: protein assay
Summary of the method: (§1)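 Ratio of radioligand binding values: SERT ([³H]citalopram) or NET ([³H]nisoxetine) over DAT ([³H]WIN 35,428). Binding 0–4 °C, 2 h (DAT, SERT) or 3 h (NET), final Na⁺ 30 mM (DAT, SERT) or 225 mM (NET); each value from three independent experiments in triplicate.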

[2] = molecular target: Monoamine transporters; serotonin & dopamine (Rattus norvegicus) (UniProt P31652+P23977); assay: Relative binding to serotonin and dopamine transporters; assay type: protein assay; summary of the method: as §1
Sequence of Monoamine transporters; serotonin & dopamine (Rattus norvegicus) (P23977 whole entry, looked up): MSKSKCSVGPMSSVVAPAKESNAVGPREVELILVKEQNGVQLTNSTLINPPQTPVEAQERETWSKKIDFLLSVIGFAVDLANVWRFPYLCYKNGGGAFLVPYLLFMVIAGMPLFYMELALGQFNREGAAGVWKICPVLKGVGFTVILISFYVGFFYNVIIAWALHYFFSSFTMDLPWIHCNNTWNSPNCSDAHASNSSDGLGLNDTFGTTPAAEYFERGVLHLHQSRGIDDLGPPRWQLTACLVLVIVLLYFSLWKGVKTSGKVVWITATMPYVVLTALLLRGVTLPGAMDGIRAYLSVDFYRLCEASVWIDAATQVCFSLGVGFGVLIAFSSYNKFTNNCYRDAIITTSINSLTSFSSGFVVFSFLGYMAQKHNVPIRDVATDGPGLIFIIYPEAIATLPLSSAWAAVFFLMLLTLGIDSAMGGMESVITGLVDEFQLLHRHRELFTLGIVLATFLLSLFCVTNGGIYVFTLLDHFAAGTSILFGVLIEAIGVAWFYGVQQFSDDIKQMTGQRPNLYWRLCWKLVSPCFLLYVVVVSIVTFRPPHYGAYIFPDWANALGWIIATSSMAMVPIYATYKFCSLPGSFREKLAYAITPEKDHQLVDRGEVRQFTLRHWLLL
Sequence of Monoamine transporters; serotonin & dopamine (Rattus norvegicus) (P31652 whole entry, looked up): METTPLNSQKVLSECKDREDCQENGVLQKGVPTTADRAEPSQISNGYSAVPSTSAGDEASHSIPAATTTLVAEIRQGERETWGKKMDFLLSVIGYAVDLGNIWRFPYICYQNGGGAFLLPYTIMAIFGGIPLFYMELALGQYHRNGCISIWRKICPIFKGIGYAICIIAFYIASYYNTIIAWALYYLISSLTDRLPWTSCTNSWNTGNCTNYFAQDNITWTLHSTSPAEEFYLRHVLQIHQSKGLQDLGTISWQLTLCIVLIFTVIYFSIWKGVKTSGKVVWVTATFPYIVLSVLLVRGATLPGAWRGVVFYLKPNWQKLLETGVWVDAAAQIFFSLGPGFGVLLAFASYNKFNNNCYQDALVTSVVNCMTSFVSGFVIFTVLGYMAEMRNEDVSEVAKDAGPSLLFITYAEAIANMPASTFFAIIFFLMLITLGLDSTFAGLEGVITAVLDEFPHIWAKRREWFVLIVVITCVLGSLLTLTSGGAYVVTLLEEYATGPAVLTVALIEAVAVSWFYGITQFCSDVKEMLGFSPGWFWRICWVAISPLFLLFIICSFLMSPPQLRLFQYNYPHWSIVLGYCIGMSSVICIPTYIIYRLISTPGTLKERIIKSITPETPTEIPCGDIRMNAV

[3] = molecular target: Sodium-dependent dopamine transporter (Rattus norvegicus, UniProt P23977); assay: Inhibition of 3[H] WIN-35 428 binding to Dopamine transporter (DAT)
Sequence of Sodium-dependent dopamine transporter (P23977 whole entry): as the sequence (P23977 whole entry, looked up) above

[4] = molecular target: Norepinephrine transporter (Rattus norvegicus, UniProt Q9WTR4); assay: Inhibition of [3H]- […] binding to Norepinephrine transporter
Sequence of Norepinephrine transporter (Q9WTR4 whole entry): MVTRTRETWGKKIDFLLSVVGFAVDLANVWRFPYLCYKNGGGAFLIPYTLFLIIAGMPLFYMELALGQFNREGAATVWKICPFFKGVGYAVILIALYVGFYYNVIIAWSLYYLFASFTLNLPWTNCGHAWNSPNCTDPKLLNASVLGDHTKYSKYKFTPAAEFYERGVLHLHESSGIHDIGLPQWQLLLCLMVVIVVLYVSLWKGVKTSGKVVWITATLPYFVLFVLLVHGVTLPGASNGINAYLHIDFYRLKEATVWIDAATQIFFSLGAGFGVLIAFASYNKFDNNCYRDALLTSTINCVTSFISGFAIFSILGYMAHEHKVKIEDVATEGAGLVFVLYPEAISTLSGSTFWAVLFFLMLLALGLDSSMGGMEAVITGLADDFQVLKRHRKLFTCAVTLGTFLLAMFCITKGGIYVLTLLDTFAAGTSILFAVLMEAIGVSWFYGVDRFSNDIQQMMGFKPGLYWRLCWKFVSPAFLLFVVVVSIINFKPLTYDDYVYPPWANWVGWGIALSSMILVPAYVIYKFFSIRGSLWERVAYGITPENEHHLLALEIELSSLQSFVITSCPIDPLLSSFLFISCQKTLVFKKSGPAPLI

[5] = molecular target: Sodium-dependent serotonin transporter (Rattus norvegicus, UniProt P31652); assay: Inhibition of [3H]- citalopram binding to Serotonin transporter
Sequence of Sodium-dependent serotonin transporter (P31652 whole entry): as the sequence (P31652 whole entry, looked up) above

Rattus norvegicus [6] = organism: Rattus norvegicus; assay: Concentration causing 50% Inhibition of [3H]- DA (Dopamine) uptake in rat striatal synaptosomes; assay type: functional; details: Brain
[7] = Selectivity ratio 3[H]DA uptake /DAT binding
Rattus norvegicus [8] = organism: Rattus norvegicus; assay: Inhibition of [3H]- DA (Dopamine) uptake in rat striatal synaptosomes; assay type: functional; details: Brain

| SMILES | Ratio [1] | Ratio [2] | IC50 [3] | IC50 [4] | IC50 [5] | IC50 (Rattus norvegicus [6]) | Ratio [7] | IC50 (Rattus norvegicus [8]) |
| --- | --- | --- | --- | --- | --- | --- | --- | --- |
| Oc1ccc(CN2CCC(CCOC(c3ccccc3)c3ccccc3)CC2)cc1 | 14 | 18 | 240 nM | 3340 nM | 4330 nM | – | – | – |
| COC(=O)c1ccc(CN2CCC(CCOC(c3ccccc3)c3ccccc3)CC2)cc1 | – | 110 | 8.23 nM | – | 924 nM | 1.94 nM | 0.23 | – |
| C=C(C)c1ccc(CN2CCC(CCOC(c3ccccc3)c3ccccc3)CC2)cc1 | 72 | 88 | 11.6 nM | 832 nM | 1030 nM | 3.1 nM | 0.26 | – |
| CC#Cc1ccc(CN2CCC(CCOC(c3ccccc3)c3ccccc3)CC2)cc1 | 18 | 37 | 65.1 nM | 1170 nM | 2410 nM | – | – | – |
| C=Cc1ccc(CN2CCC(CCOC(c3ccccc3)c3ccccc3)CC2)cc1 | 240 | 500 | 2.96 nM | 715 nM | 1470 nM | 1.08 nM | 0.36 | – |
| Oc1cccc(CN2CCC(CCOC(c3ccccc3)c3ccccc3)CC2)c1 | 47 | 69 | – | 678 nM | – | – | 0.72 | 10.4 nM |
| Ic1ccc(CN2CCC(CCOC(c3ccccc3)c3ccccc3)CC2)cc1 | 1200 | 3040 | – | 1150 nM | – | 2.01 nM | 2.1 | – |
| COc1cccc(CN2CCC(CCOC(c3ccccc3)c3ccccc3)CC2)c1 | 24 | 55 | – | 472 nM | 1080 nM | – | 0.34 | 6.68 nM |
| C#Cc1ccc(CN2CCC(CCOC(c3ccccc3)c3ccccc3)CC2)cc1 | 180 | 250 | 4.1 nM | 760 nM | 1040 nM | 4.81 nM | 1.2 | – |
